# In ChEMBL document CHEMBL5236602, “Synthesis and Characterization of NUC-7738, an Aryloxy Phosphoramidate of 3'-Deoxyadenosine, as a Potential Anticancer Agent” (J Med Chem, 2022):
# Active and inactive are the calls of the source. No cut-off for these calls is given here.
# Key:
# HepG2 [1] = test: Cytotoxicity against human HepG2 cells assessed as cell death incubated for 72 hrs by MTS assay; assay type: functional; details: read-out: LC50 (the source's name)
# How it was run: (§1)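 Contracted MTS assay. Cells seeded the day before treatment and exposed 72 h to nine serial concentrations (3.16-fold steps, top 198 μM), tested in duplicate. MTS added, then 4 h at 37 °C and absorbance read. LC50 is the concentration killing 50% of cells. MI% is the maximum inhibition over the tested range.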
# CCRF-CEM [2] = test: Cytotoxicity against human CCRF-CEM cells assessed as cell death incubated for 72 hrs by MTS assay; assay type: functional; details: read-out: LC50 (the source's name); how it was run: as §1
# HepG2 [3] = test: Cytotoxicity against human HepG2 cells assessed as maximum cell growth inhibition incubated for 72 hrs by MTS assay relative to control; assay type: functional
# How it was run: (§2)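 Cells from the 20-line panel were seeded the day before dosing, then exposed to compound for 72 h. MTS was added, followed by 4 h at 37 °C, and absorbance was read. Nine serial 3.16-fold dilutions were tested, top 198 μM, in duplicate. MI% is the maximum inhibitory effect across the tested concentration range.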
# KG-1 [4] = test: Cytotoxicity against human KG-1 cells assessed as cell death incubated for 72 hrs by MTS assay; assay type: functional; how it was run: as §1
# MCF7 [5] = test: Cytotoxicity against human MCF7 cells assessed as maximum cell growth inhibition incubated for 72 hrs by MTS assay relative to control; assay type: functional; how it was run: as §2
# MOLT-4 [6] = test: Cytotoxicity against human MOLT-4 cells assessed as cell death incubated for 72 hrs by MTS assay; assay type: functional; details: read-out: LC50 (the source's name); how it was run: as §1
# HL-60 [7] = test: Cytotoxicity against human HL-60 cells assessed as cell death incubated for 72 hrs by MTS assay; assay type: functional; details: read-out: LC50 (the source's name); how it was run: as §1
# K562 [8] = test: Cytotoxicity against human K562 cells assessed as maximum cell growth inhibition incubated for 72 hrs by MTS assay relative to control; assay type: functional; how it was run: as §2
# K562 [9] = test: Cytotoxicity against human K562 cells assessed as cell death incubated for 72 hrs by MTS assay; assay type: functional; details: read-out: LC50 (the source's name); how it was run: as §1
# CCRF-CEM [10] = test: Cytotoxicity against human CCRF-CEM cells assessed as maximum cell growth inhibition incubated for 72 hrs by MTS assay relative to control; assay type: functional; how it was run: as §2
# HL-60 [11] = test: Cytotoxicity against human HL-60 cells assessed as maximum cell growth inhibition incubated for 72 hrs by MTS assay relative to control; assay type: functional; how it was run: as §2
# KG-1 [12] = test: Cytotoxicity against human KG-1 cells assessed as maximum cell growth inhibition incubated for 72 hrs by MTS assay relative to control; assay type: functional; how it was run: as §2
# MOLT-4 [13] = test: Cytotoxicity against human MOLT-4 cells assessed as maximum cell growth inhibition incubated for 72 hrs by MTS assay relative to control; assay type: functional; how it was run: as §2
# MCF7 [14] = test: Cytotoxicity against human MCF7 cells assessed as cell death incubated for 72 hrs by MTS assay; assay type: functional; details: read-out: LC50 (the source's name); how it was run: as §1
# MV4-11 = test: Cytotoxicity against human MV4-11 cells assessed as maximum cell growth inhibition incubated for 72 hrs by MTS assay relative to control; assay type: functional; how it was run: as §2
# [15] = Prodrug conversion in human RL cells assessed as fold increase in 3'-dATP level at 50 uM incubated for 2 hrs by LC-MS/MS analysis relative to 3'-Deoxyadenosine; assay type: ADME, cell-based
# [16] = Prodrug activation assessed as Saccharomyces cerevisiae carboxypeptidase Y-mediated (2R)-2-(((((2S,4R,5R)-5-(6-amino-9H-purin-9-yl)-4-hydroxytetrahydrofuran-2-yl)methoxy)(hydroxy)phosphoryl)amino)propanoic acid formation at 5 mg measured over 1 hr by 31P-NMR analysis
# How it was run: (§3)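 Prodrug (5 mg) in acetone-d6 with trizma buffer pH 7.6, with a t = 0 31P NMR (202 MHz) reference taken first. Carboxypeptidase Y stock (50 units/mL in trizma pH 7.6) added. 31P NMR spectra recorded over time to follow intermediate and aminoacyl phosphoramidate signals.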
# Leukemic stem cell [17] = test: Cytotoxicity against human leukemic stem cells (Lin-/CD34+/CD38-/CD123+) in myeloid leukemia cell line KG-1a assessed as preferential cell killing incubated for 72 hrs
# [18] = Stability in human plasma assessed as reduction in parent compound concentration at 20 uM measured upto 4 hrs by UPLC-MS/MS analysis; assay type: ADME, cell-free
# Leukemic stem cell [19] = test: Cytotoxicity against human leukemic stem cells (Lin-/CD34+/CD38-/CD123+) in myeloid leukemia cell line KG-1a assessed as reduction in LSC population at >1 uM incubated for 72 hrs
# K562 [20] = test: Potency index, ratio of 3'-Deoxyadenosine LC50 to test compound LC50 for cytotoxicity against human K562 cells assessed as cell death incubated for 72 hrs by MTS assay; assay type: functional
# [21] = Prodrug conversion in human HL-60 cells assessed as fold increase in 3'-dATP level at 50 uM incubated for 2 hrs by LC-MS/MS analysis relative to 3'-Deoxyadenosine; assay type: ADME, cell-based; details: hl-60, 2 h
# [22] = Drug metabolism in mouse plasma assessed as metabolite formation by measuring reduction in parent compound concentration at 20 uM incubated for 24 hrs in presence of adenosine deaminase inhibitor, EHNA by UPLC/MS/MS analysis; assay type: ADME, cell-free
# [23] = Prodrug conversion in human CCRF-CEM cells assessed as fold increase in 3'-dATP level at 50 uM incubated for 2 hrs by LC-MS/MS analysis relative to 3'-Deoxyadenosine; assay type: ADME, cell-based
# [24] = Drug concentration in human plasma at 20 uM measured after 30 sec by UPLC-MS/MS analysis; assay type: ADME, cell-free
# [25] = Drug concentration in mouse plasma at 20 uM measured after 30 sec by UPLC-MS/MS analysis; assay type: ADME, cell-free
# [26] = Stability in human plasma assessed as reduction in parent compound concentration at 20 uM incubated for 4 hrs in presence of adenosine deaminase inhibitor, EHNA by UPLC-MS/MS analysis; assay type: ADME, cell-free
# RL [27] = test: Cytotoxicity against deoxynucleotidyl transferase-negative human RL cells assessed as cell death preincubated with adenosine kinase inhibitor, A-134974 for 5 mins followed by compound addition and […]; assay type: functional, cell-based
# RL [28] = test: Cytotoxicity against deoxynucleotidyl transferase-negative human RL cells assessed as cell death preincubated with adenosine deaminase inhibitor, EHNA for 5 mins followed by compound addition and […]; assay type: functional, cell-based
# Jurkat = test: Potency index, ratio of 3'-Deoxyadenosine LC50 to test compound LC50 for cytotoxicity against human Jurkat cells assessed as cell death incubated for 72 hrs by MTS assay; assay type: functional
# [29] = Prodrug activation assessed as Saccharomyces cerevisiae carboxypeptidase Y-mediated (2R)-2-(((((2S,4R,5R)-5-(6-amino-9H-purin-9-yl)-4-hydroxytetrahydrofuran-2-yl)methoxy)(phenoxy)phosphoryl)amino)propanoic acid formation at 5 mg measured for 4 mins by 31P-NMR analysis; how it was run: as §3
# Adenosine deaminase [30] = target: T1, Adenosine deaminase (Bos taurus, UniProt P56658); test: Metabolic stability assessed as bovine recombinant adenosine deaminase-mediated 3'-deoxyinosine metabolite formation by measuring shift in maximum absorption at 62.5 uM measured upto 2 hrs by UV absorption spectra based analysis; assay type: ADME; details: cattle
# T1 sequence (P56658 whole entry): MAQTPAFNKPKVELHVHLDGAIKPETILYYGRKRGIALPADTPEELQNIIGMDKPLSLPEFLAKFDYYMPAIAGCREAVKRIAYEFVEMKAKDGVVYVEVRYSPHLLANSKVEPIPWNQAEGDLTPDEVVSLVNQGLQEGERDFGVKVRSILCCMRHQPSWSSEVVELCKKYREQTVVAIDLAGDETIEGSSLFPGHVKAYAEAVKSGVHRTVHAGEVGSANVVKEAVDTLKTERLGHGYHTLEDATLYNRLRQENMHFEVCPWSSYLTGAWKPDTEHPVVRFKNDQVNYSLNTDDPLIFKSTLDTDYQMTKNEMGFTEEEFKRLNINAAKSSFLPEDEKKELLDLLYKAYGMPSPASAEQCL
# [31] = Prodrug conversion in human K562 cells assessed as fold increase in 3'-dATP level at 50 uM incubated for 2 hrs by LC-MS/MS analysis relative to 3'-Deoxyadenosine; assay type: ADME, cell-based; details: k562, 2 h
# CCRF-CEM [32] = test: Cytotoxicity against deoxynucleotidyl transferase-positive human CCRF-CEM cells assessed as cell death preincubated with adenosine deaminase inhibitor, EHNA for 5 mins followed by compound addition and […]; assay type: functional, cell-based
# CCRF-CEM [33] = test: Potency index, ratio of 3'-Deoxyadenosine LC50 to test compound LC50 for cytotoxicity against human CCRF-CEM cells assessed as cell death incubated for 72 hrs by MTS assay; assay type: functional
# RL [34] = test: Potency index, ratio of 3'-Deoxyadenosine LC50 to test compound LC50 for cytotoxicity against human RL cells assessed as cell death incubated for 72 hrs by MTS assay; assay type: functional
# HL-60 [35] = test: Potency index, ratio of 3'-Deoxyadenosine LC50 to test compound LC50 for cytotoxicity against human HL-60 cells assessed as cell death incubated for 72 hrs by MTS assay; assay type: functional
# [36] = Stability in human plasma assessed as reduction in parent compound concentration at 20 uM measured after 4 hrs by UPLC-MS/MS analysis; assay type: ADME, cell-free
# How it was run: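 Human plasma, with or without 1 μM EHNA as ADA inhibitor, was spiked with 20 μM compound at 37 °C/5% CO2. Samples were quenched in methanol, 1:3 sample:methanol, kept 30 min on ice and centrifuged. The supernatant was dried, reconstituted in 10% acetonitrile and quantified by UPLC-MS/MS over time.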
# Adenosine deaminase [37] = target: T1, Adenosine deaminase; test: Metabolic stability assessed as bovine recombinant adenosine deaminase-mediated 3'-deoxyinosine metabolite formation by measuring shift in maximum absorption at 62.5 uM measured after 2 mins by UV absorption spectra based analysis; assay type: ADME; details: cattle
# How it was run: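 Bovine recombinant ADA suspension was diluted in phosphate buffer, pH 7.4, and filtered at 0.2 μm. Substrate at 62.5 μM was added to 17 μL of the ADA solution. UV spectra were scanned at 220–350 nm, 2 nm resolution, every 0.1 min for 10 min to 12 h, with an ADA-only blank subtracted. The read-out is the shift of the 265 nm maximum.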
smiles,measurement,setting,value
Nc1ncnc2c1ncn2[C@@H]1O[C@H](COP(=O)(NCC(=O)OCc2ccccc2)Oc2ccccc2)C[C@H]1O (some centres not stated),CC50,HepG2 [1],142 µM
same,CC50,CCRF-CEM [2],14.9 µM
same,Imax,HepG2 [3],59%
same,LC50,KG-1 [4],136.56 µM
same,Imax,MCF7 [5],87%
same,CC50,MOLT-4 [6],3.55 µM
same,CC50,HL-60 [7],45.2 µM
same,Imax,K562 [8],92%
same,CC50,K562 [9],15.4 µM
same,Imax,CCRF-CEM [10],94%
same,Imax,HL-60 [11],82%
same,Imax,KG-1 [12],65%
same,Imax,MOLT-4 [13],93%
same,CC50,MCF7 [14],15.5 µM
C[C@H](N[P@](=O)(OC[C@@H]1C[C@@H](O)[C@H](n2cnc3c(N)ncnc32)O1)Oc1ccccc1)C(=O)OCc1ccccc1,Imax,MV4-11,100%
C[C@H](N[P@@](=O)(OC[C@@H]1C[C@@H](O)[C@H](n2cnc3c(N)ncnc32)O1)Oc1ccccc1)C(=O)OCc1ccccc1,Imax,KG-1 [12],90%
C[C@H](NP(=O)(OC[C@@H]1C[C@@H](O)[C@H](n2cnc3c(N)ncnc32)O1)Oc1ccccc1)C(=O)OCc1ccccc1 (some centres not stated) [FOSDESDENOSINE SIPALABENAMIDE],fold change (FC),[15],3
same,Drug metabolism,[16],Metabolite_Detected
same,Activity,Leukemic stem cell [17],Active
same,Stability,[18],Stable
same,Activity,Leukemic stem cell [19],Active
same,RatioLC50,K562 [20],3
same,fold change (FC),[21],3
same,Drug metabolism,[22],Metabolite_Detected
same,fold change (FC),[23],3
same,"concentration at 0.5 min, 20 µM",[24],10000 ng/mL
same,"concentration at 0.5 min, 20 µM",[25],0.5 ng/mL
same,Stability,[26],Stable
same,Activity,RL [27],Active
same,Activity,RL [28],Active
same,RatioLC50,Jurkat,200
same,Drug metabolism,[29],Metabolite_Detected
same,Stability,Adenosine deaminase [30],Stable
same,fold change (FC),[31],3
same,Activity,CCRF-CEM [32],Active
same,RatioLC50,CCRF-CEM [33],3
same,RatioLC50,RL [34],3
same,RatioLC50,HL-60 [35],3
CC(=O)O[C@H]1C(=O)[C@@]2(C)[C@H]([C@H](OC(=O)c3ccccc3)[C@]3(O)C[C@H](OC(=O)[C@H](O)[C@@H](NC(=O)c4ccccc4)c4ccccc4)C(C)=C1C3(C)C)[C@]1(OC(C)=O)CO[C@@H]1C[C@@H]2O [PACLITAXEL],Imax,KG-1 [12],89%
CCOC(=O)CCc1ccccc1OP(=O)(N[C@@H](C)C(=O)OCc1ccccc1)OC[C@@H]1C[C@@H](O)[C@H](n2cnc3c(N)ncnc32)O1 (some centres not stated),fold change (FC),[15],2
same,fold change (FC),[21],2
same,fold change (FC),[23],2
same,Imax,KG-1 [12],69%
same,fold change (FC),[31],2
Nc1ncnc2c1ncn2[C@@H]1O[C@H](CO)C[C@H]1O [CORDYCEPIN],Activity,Leukemic stem cell [19],Active
same,Stability,[36],Unstable
same,Stability,Adenosine deaminase [37],Unstable
